Converted amounts (≈) assume the structure as drawn.
How the values were obtained:
Streptococcus pneumoniae = assay: Antibacterial activity against Streptococcus pneumoniae 1629 by broth microdilution method; assay type: functional
Procedure, shortened: (§1)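 Broth microdilution following NCCLS document M7-A4. Serial two-fold dilutions from 0.06 to 64 mcg/ml were tested. The MIC was the lowest concentration preventing visible growth, with the endpoint read with the aid of a mirror reader.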

[1] = Inhibition of Haemophilus influenzae PDF assessed as formate release from fMAS peptide substrate after 20 mins by formate dehydrogenase coupled assay
Procedure, shortened: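 Coupled assay in which formate released from the fMAS peptide is oxidized by formate dehydrogenase, reducing NAD to NADH, read as the rise in absorbance at 340. Reactions were started by adding PDF and velocities measured for 20 min at 25 °C. Values are the mean of at least 2 runs.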

Moraxella catarrhalis = assay: Antibacterial activity against Moraxella catarrhalis 1502 by broth microdilution method; assay type: functional; procedure, shortened: as §1
Staphylococcus aureus = assay: Antibacterial activity against Staphylococcus aureus Oxford by broth microdilution method; assay type: functional; procedure, shortened: as §1
Peptide deformylase [2] = molecular target: T1, Peptide deformylase (Staphylococcus aureus, UniProt P68826); assay: Inhibition of Staphylococcus aureus PDF assessed as formate release from fMAS peptide substrate after 20 mins by formate dehydrogenase coupled assay
T1 sequence (P68826 whole entry): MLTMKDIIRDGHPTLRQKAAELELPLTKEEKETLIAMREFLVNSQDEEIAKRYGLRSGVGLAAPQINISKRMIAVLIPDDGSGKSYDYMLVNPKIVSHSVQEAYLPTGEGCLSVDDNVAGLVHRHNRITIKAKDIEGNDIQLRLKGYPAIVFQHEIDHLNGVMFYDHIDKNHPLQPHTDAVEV

Haemophilus influenzae = assay: Antibacterial activity against Haemophilus influenzae Q1 by broth microdilution method; assay type: functional; procedure, shortened: as §1
Peptide deformylase [3] = molecular target: T2, Peptide deformylase (Streptococcus pneumoniae serotype 4 (strain ATCC BAA-334 / TIGR4), UniProt Q9F2F0); assay: Inhibition of Streptococcus pneumoniae PDF assessed as formate release from fMAS peptide substrate after 20 mins by formate dehydrogenase coupled assay
T2 sequence (Q9F2F0 whole entry): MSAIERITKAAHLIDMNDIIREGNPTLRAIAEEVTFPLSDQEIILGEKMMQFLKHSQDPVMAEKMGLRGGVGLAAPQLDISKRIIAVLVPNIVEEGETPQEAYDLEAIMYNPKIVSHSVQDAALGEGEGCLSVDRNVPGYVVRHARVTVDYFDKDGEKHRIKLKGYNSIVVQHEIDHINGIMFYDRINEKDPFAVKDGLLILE

Enterococcus faecalis = assay: Antibacterial activity against Enterococcus faecalis 7 by broth microdilution method; assay type: functional; procedure, shortened: as §1

| Compound | MIC (Streptococcus pneumoniae) | IC50 [1] | MIC (Moraxella catarrhalis) | MIC (Staphylococcus aureus) | IC50 (Peptide deformylase [2]) | MIC (Haemophilus influenzae) | IC50 (Peptide deformylase [3]) | MIC (Enterococcus faecalis) |
| --- | --- | --- | --- | --- | --- | --- | --- | --- |
| O=CN(O)C[C@@H](CC1CCCC1)C(=O)N1CCC[C@H]1C(=O)NC(=O)C1CCCCC1 | 0.25 µg/mL (≈ 0.593 µM) | 5.2 nM | ≤ 0.06 µg/mL | 1 µg/mL (≈ 2.37 µM) | 3.7 nM | 0.5 µg/mL (≈ 1.19 µM) | 0.5 nM | 1 µg/mL (≈ 2.37 µM) |
| O=CN(O)C[C@@H](CC1CCCC1)C(=O)N1CCC[C@H]1C(=O)NC(=O)NCc1ccccc1 | 0.125 µg/mL (≈ 0.281 µM) | 6.5 nM | ≤ 0.06 µg/mL | 0.5 µg/mL (≈ 1.12 µM) | 1.7 nM | 2 µg/mL (≈ 4.5 µM) | 0.19 nM | 0.5 µg/mL (≈ 1.12 µM) |
| CCOC(=O)NC(=O)[C@@H]1CCCN1C(=O)[C@H](CC1CCCC1)CN(O)C=O | 0.5 µg/mL (≈ 1.3 µM) | 7.7 nM | ≤ 0.06 µg/mL | 0.5 µg/mL (≈ 1.3 µM) | 2.2 nM | 0.25 µg/mL (≈ 0.652 µM) | 0.54 nM | 2 µg/mL (≈ 5.22 µM) |
| C=CCNC(=O)NC(=O)[C@@H]1CCCN1C(=O)[C@H](CC1CCCC1)CN(O)C=O | 1 µg/mL (≈ 2.54 µM) | 20 nM | ≤ 0.06 µg/mL | 0.5 µg/mL (≈ 1.27 µM) | 10 nM | 1 µg/mL (≈ 2.54 µM) | 2.1 nM | 2 µg/mL (≈ 5.07 µM) |
| O=CN(O)C[C@@H](CC1CCCC1)C(=O)N1CCC[C@H]1C(=O)NC(=O)OC1CCNCC1 | 8 µg/mL (≈ 18.2 µM) | 2.7 nM | 1 µg/mL (≈ 2.28 µM) | > 64 µg/mL | 5.9 nM | 16 µg/mL (≈ 36.5 µM) | 1.4 nM | > 64 µg/mL |
| NC(=O)CCNC(=O)NC(=O)[C@@H]1CCCN1C(=O)[C@H](CC1CCCC1)CN(O)C=O | 8 µg/mL (≈ 18.8 µM) | 6.3 nM | 0.5 µg/mL (≈ 1.18 µM) | 32 µg/mL (≈ 75.2 µM) | 3.3 nM | 2 µg/mL (≈ 4.7 µM) | 0.72 nM | > 64 µg/mL |
| O=CN(O)C[C@@H](CC1CCCC1)C(=O)N1CCC[C@H]1C(=O)NC(=O)C1CC1 | 1 µg/mL (≈ 2.64 µM) | 5.5 nM | ≤ 0.06 µg/mL | 0.5 µg/mL (≈ 1.32 µM) | 2.3 nM | 0.125 µg/mL (≈ 0.329 µM) | 1.2 nM | 2 µg/mL (≈ 5.27 µM) |
| O=CN(O)C[C@@H](CC1CCCC1)C(=O)N1CCC[C@H]1C(=O)NC(=O)NCCc1ccccn1 | 0.5 µg/mL (≈ 1.09 µM) | 5.9 nM | ≤ 0.06 µg/mL | 1 µg/mL (≈ 2.18 µM) | 1.4 nM | 1 µg/mL (≈ 2.18 µM) | 0.35 nM | 4 µg/mL (≈ 8.7 µM) |
| O=CN(O)C[C@@H](CC1CCCC1)C(=O)N1CCC[C@H]1C(=O)NC(=O)NCCc1c[nH]cn1 | 8 µg/mL (≈ 17.8 µM) | 4.3 nM | 0.5 µg/mL (≈ 1.11 µM) | 64 µg/mL (≈ 143 µM) | 1.3 nM | 16 µg/mL (≈ 35.7 µM) | 0.15 nM | > 64 µg/mL |
| COC(=O)NC(=O)[C@@H]1CCCN1C(=O)[C@H](CC1CCCC1)CN(O)C=O | 1 µg/mL (≈ 2.71 µM) | 13 nM | ≤ 0.06 µg/mL | 1 µg/mL (≈ 2.71 µM) | 4.5 nM | 0.125 µg/mL (≈ 0.338 µM) | 1.9 nM | 4 µg/mL (≈ 10.8 µM) |
| O=CN(O)C[C@@H](CC1CCCC1)C(=O)N1CCC[C@H]1C(=O)NC(=O)NC1CCCCC1 | 0.125 µg/mL (≈ 0.286 µM) | 4 nM | ≤ 0.06 µg/mL | 0.5 µg/mL (≈ 1.15 µM) | 0.93 nM | 4 µg/mL (≈ 9.16 µM) | 0.2 nM | 2 µg/mL (≈ 4.58 µM) |
| CC(=O)NC(=O)[C@@H]1CCCN1C(=O)[C@H](CC1CCCC1)CN(O)C=O | 4 µg/mL (≈ 11.3 µM) | 16 nM | ≤ 0.06 µg/mL | 1 µg/mL (≈ 2.83 µM) | 12 nM | 0.25 µg/mL (≈ 0.707 µM) | 4 nM | 8 µg/mL (≈ 22.6 µM) |
| CNC(=O)NC(=O)[C@@H]1CCCN1C(=O)[C@H](CC1CCCC1)CN(O)C=O | 1 µg/mL (≈ 2.71 µM) | 6.1 nM | ≤ 0.06 µg/mL | 0.5 µg/mL (≈ 1.36 µM) | 2.1 nM | 0.25 µg/mL (≈ 0.679 µM) | 0.46 nM | 4 µg/mL (≈ 10.9 µM) |
| O=CN(O)C[C@@H](CC1CCCC1)C(=O)N1CCC[C@H]1C(=O)NC(=O)NCCc1ccncc1 | 1 µg/mL (≈ 2.18 µM) | 4.4 nM | ≤ 0.06 µg/mL | 2 µg/mL (≈ 4.35 µM) | 1.7 nM | 2 µg/mL (≈ 4.35 µM) | 0.35 nM | 8 µg/mL (≈ 17.4 µM) |
| CC(C)C(=O)NC(=O)[C@@H]1CCCN1C(=O)[C@H](CC1CCCC1)CN(O)C=O | 2 µg/mL (≈ 5.24 µM) | 10 nM | ≤ 0.06 µg/mL | 2 µg/mL (≈ 5.24 µM) | 5 nM | 0.5 µg/mL (≈ 1.31 µM) | 1.5 nM | 4 µg/mL (≈ 10.5 µM) |
| O=CN(O)C[C@@H](CC1CCCC1)C(=O)N1CCC[C@H]1C(=O)NC(=O)NCCc1cccnc1 | 1 µg/mL (≈ 2.18 µM) | 4.7 nM | ≤ 0.06 µg/mL | 2 µg/mL (≈ 4.35 µM) | 1.4 nM | 2 µg/mL (≈ 4.35 µM) | 0.37 nM | > 64 µg/mL |
| COCC(=O)NC(=O)[C@@H]1CCCN1C(=O)[C@H](CC1CCCC1)CN(O)C=O | 4 µg/mL (≈ 10.4 µM) | 13 nM | ≤ 0.06 µg/mL | 4 µg/mL (≈ 10.4 µM) | 8 nM | 0.125 µg/mL (≈ 0.326 µM) | 1 nM | 16 µg/mL (≈ 41.7 µM) |
| NC(=O)NC(=O)[C@@H]1CCCN1C(=O)[C@H](CC1CCCC1)CN(O)C=O | 2 µg/mL (≈ 5.64 µM) | 4.8 nM | ≤ 0.06 µg/mL | 2 µg/mL (≈ 5.64 µM) | 2.2 nM | 0.125 µg/mL (≈ 0.353 µM) | 0.91 nM | 4 µg/mL (≈ 11.3 µM) |
| O=CN(O)C[C@@H](CC1CCCC1)C(=O)N1CCC[C@H]1C(=O)NC(=O)NCCc1cnccn1 | 1 µg/mL (≈ 2.17 µM) | 6.1 nM | ≤ 0.06 µg/mL | 2 µg/mL (≈ 4.34 µM) | 1.4 nM | 2 µg/mL (≈ 4.34 µM) | 0.41 nM | 8 µg/mL (≈ 17.4 µM) |
| O=CN(O)C[C@@H](CC1CCCC1)C(=O)N1CCC[C@H]1C(=O)NC(=O)NCCCO | 2 µg/mL (≈ 4.85 µM) | 6.9 nM | 0.125 µg/mL (≈ 0.303 µM) | 4 µg/mL (≈ 9.7 µM) | 3.2 nM | 1 µg/mL (≈ 2.42 µM) | 0.77 nM | 16 µg/mL (≈ 38.8 µM) |
| CC(C)CC(=O)NC(=O)[C@@H]1CCCN1C(=O)[C@H](CC1CCCC1)CN(O)C=O | 1 µg/mL (≈ 2.53 µM) | 7 nM | ≤ 0.06 µg/mL | 1 µg/mL (≈ 2.53 µM) | 4 nM | 0.5 µg/mL (≈ 1.26 µM) | 0.8 nM | 2 µg/mL (≈ 5.06 µM) |
| O=CN(O)C[C@@H](CC1CCCC1)C(=O)N1CCC[C@H]1C(=O)NC(=O)NCCCc1ccccc1 | 0.25 µg/mL (≈ 0.529 µM) | 4.1 nM | ≤ 0.06 µg/mL | 0.5 µg/mL (≈ 1.06 µM) | 1 nM | 8 µg/mL (≈ 16.9 µM) | 0.19 nM | 2 µg/mL (≈ 4.23 µM) |
| O=CN(O)C[C@@H](CC1CCCC1)C(=O)N1CCC[C@H]1C(=O)NC(=O)NC1CCC1 | 0.125 µg/mL (≈ 0.306 µM) | 1.8 nM | ≤ 0.06 µg/mL | 0.125 µg/mL (≈ 0.306 µM) | 0.9 nM | 0.5 µg/mL (≈ 1.22 µM) | 0.3 nM | 1 µg/mL (≈ 2.45 µM) |
| CC(C)(C)NC(=O)NC(=O)[C@@H]1CCCN1C(=O)[C@H](CC1CCCC1)CN(O)C=O | 0.125 µg/mL (≈ 0.304 µM) | 2.4 nM | ≤ 0.06 µg/mL | 1 µg/mL (≈ 2.44 µM) | 1.2 nM | 1 µg/mL (≈ 2.44 µM) | 0.22 nM | 1 µg/mL (≈ 2.44 µM) |
| NCCNC(=O)NC(=O)[C@@H]1CCCN1C(=O)[C@H](CC1CCCC1)CN(O)C=O | 16 µg/mL (≈ 40.3 µM) | 7 nM | 2 µg/mL (≈ 5.03 µM) | 16 µg/mL (≈ 40.3 µM) | 2.3 nM | > 64 µg/mL | 0.38 nM | > 64 µg/mL |
| O=CN(O)C[C@@H](CC1CCCC1)C(=O)N1CCC[C@H]1C(=O)NC(=O)NCCO | 2 µg/mL (≈ 5.02 µM) | 8.8 nM | 0.125 µg/mL (≈ 0.314 µM) | 4 µg/mL (≈ 10 µM) | 3.8 nM | 0.5 µg/mL (≈ 1.25 µM) | 1.1 nM | 32 µg/mL (≈ 80.3 µM) |

Source: ChEMBL document CHEMBL2029221, “Acylprolinamides: a new class of peptide deformylase inhibitors with in vivo antibacterial activity” (Bioorg Med Chem Lett, 2012)
